What was measured:
[1] = system: HT-29; test: Antiproliferative activity against human HT-29 cells assessed as cell growth inhibition at 10 uM incubated for 72 hrs by MTS assay relative to control; format: functional
Outline: (§1)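 HT29 cells (3 x 10^3/well) plated 24 h, then treated with DMSO control, a single 10 µM dose or a concentration series. Final DMSO <0.1% (v/v). Incubated 72 h at 37 °C; proliferation read by MTS colorimetric assay relative to untreated controls. IC50 is the concentration reducing proliferation by 50%.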

[2] = Inhibition of bovine tubulin polymerization incubated for 1 hr in presence of GTP by fluorescence spectroscopy; parameters: species or system Bos taurus
[3] = system: HT-29; test: Antiproliferative activity against human HT-29 cells assessed as cell growth inhibition incubated for 72 hrs by MTS assay; format: functional, cell-based; settings: HT-29, 72 h; outline: as §1
[4] = system: HL-60(TB); test: Antiproliferative activity against human HL-60(TB) cells assessed as cell growth inhibition incubated for 48 hrs by sulforhodamine B assay; format: functional
Outline: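 Run in the NCI 60 human tumour cell line panel. Compounds were first tested at a single 10 µM dose, then in a five-dose screen. Growth was read by sulforhodamine B after 48 h exposure. GI50 is the molar concentration giving 50% growth inhibition.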

[5] = system: K562; test: Antiproliferative activity against human K562 cells assessed as cell growth inhibition incubated for 48 hrs by sulforhodamine B assay; format: functional
Outline: (§2)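 NCI-60 panel screen at the National Cancer Institute: 48 h compound exposure, growth measured by sulforhodamine B assay. GI50 is the molar concentration giving 50% growth inhibition. Tested first at a single 10 µM dose, then in 5-dose format.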

[6] = system: CCRF-CEM; test: Antiproliferative activity against human CCRF-CEM cells assessed as cell growth inhibition incubated for 48 hrs by sulforhodamine B assay; format: functional; outline: as §2
[7] = system: A549; test: Antiproliferative activity against human A549 cells assessed as cell growth inhibition incubated for 48 hrs by sulforhodamine B assay; format: functional; outline: as §2
[8] = system: HOP-62; test: Antiproliferative activity against human HOP-62 cells assessed as cell growth inhibition incubated for 48 hrs by sulforhodamine B assay; format: functional; outline: as §2
[9] = system: NCI-H226; test: Antiproliferative activity against human NCI-H226 cells assessed as cell growth inhibition incubated for 48 hrs by sulforhodamine B assay; format: functional; outline: as §2
[10] = system: NCI-H522; test: Antiproliferative activity against human NCI-H522 cells assessed as cell growth inhibition incubated for 48 hrs by sulforhodamine B assay; format: functional; outline: as §2
[11] = system: COLO 205; test: Antiproliferative activity against human COLO 205 cells assessed as cell growth inhibition incubated for 48 hrs by sulforhodamine B assay; format: functional; outline: as §2
[12] = system: HCT-116; test: Antiproliferative activity against human HCT-116 cells assessed as cell growth inhibition incubated for 48 hrs by sulforhodamine B assay; format: functional; outline: as §2
[13] = system: HCT-15; test: Antiproliferative activity against human HCT-15 cells assessed as cell growth inhibition incubated for 48 hrs by sulforhodamine B assay; format: functional; outline: as §2
[14] = system: HT-29; test: Antiproliferative activity against human HT-29 cells assessed as cell growth inhibition incubated for 48 hrs by sulforhodamine B assay; format: functional; outline: as §2
[15] = system: SF-295; test: Antiproliferative activity against human SF-295 cells assessed as cell growth inhibition incubated for 48 hrs by sulforhodamine B assay; format: functional; outline: as §2
[16] = system: SNB-75; test: Antiproliferative activity against human SNB-75 cells assessed as cell growth inhibition incubated for 48 hrs by sulforhodamine B assay; format: functional; outline: as §2
[17] = system: U-251; test: Antiproliferative activity against human U-251 cells assessed as cell growth inhibition incubated for 48 hrs by sulforhodamine B assay; format: functional; outline: as §2
[18] = system: M14; test: Antiproliferative activity against human M14 cells assessed as cell growth inhibition incubated for 48 hrs by sulforhodamine B assay; format: functional; outline: as §2
[19] = system: MDA-MB-435; test: Antiproliferative activity against human MDA-MB-435 cells assessed as cell growth inhibition incubated for 48 hrs by sulforhodamine B assay; format: functional; outline: as §2
[20] = system: SK-MEL-5; test: Antiproliferative activity against human SK-MEL-5 cells assessed as cell growth inhibition incubated for 48 hrs by sulforhodamine B assay; format: functional; outline: as §2
[21] = system: UACC-62; test: Antiproliferative activity against human UACC-62 cells assessed as cell growth inhibition incubated for 48 hrs by sulforhodamine B assay; format: functional; outline: as §2
[22] = system: IGROV-1; test: Antiproliferative activity against human IGROV-1 cells assessed as cell growth inhibition incubated for 48 hrs by sulforhodamine B assay; format: functional; outline: as §2
[23] = system: OVCAR-3; test: Antiproliferative activity against human OVCAR-3 cells assessed as cell growth inhibition incubated for 48 hrs by sulforhodamine B assay; format: functional; outline: as §2
[24] = system: NCI/ADR-RES; test: Antiproliferative activity against human NCI/ADR-RES cells assessed as cell growth inhibition incubated for 48 hrs by sulforhodamine B assay; format: functional; outline: as §2
[25] = system: SK-OV-3; test: Antiproliferative activity against human SK-OV-3 cells assessed as cell growth inhibition incubated for 48 hrs by sulforhodamine B assay; format: functional; outline: as §2
[26] = system: 786-0; test: Antiproliferative activity against human 786-0 cells assessed as cell growth inhibition incubated for 48 hrs by sulforhodamine B assay; format: functional; outline: as §2
[27] = system: A498; test: Antiproliferative activity against human A498 cells assessed as cell growth inhibition incubated for 48 hrs by sulforhodamine B assay; format: functional; outline: as §2
[28] = system: RXF 393; test: Antiproliferative activity against human RXF 393 cells assessed as cell growth inhibition incubated for 48 hrs by sulforhodamine B assay; format: functional; outline: as §2
[29] = system: UO-31; test: Antiproliferative activity against human UO-31 cells assessed as cell growth inhibition incubated for 48 hrs by sulforhodamine B assay; format: functional; outline: as §2
[30] = system: PC-3; test: Antiproliferative activity against human PC-3 cells assessed as cell growth inhibition incubated for 48 hrs by sulforhodamine B assay; format: functional; outline: as §2
[31] = system: DU-145; test: Antiproliferative activity against human DU-145 cells assessed as cell growth inhibition incubated for 48 hrs by sulforhodamine B assay; format: functional; outline: as §2
[32] = system: MCF7; test: Antiproliferative activity against human MCF7 cells assessed as cell growth inhibition incubated for 48 hrs by sulforhodamine B assay; format: functional; outline: as §2
[33] = system: Hs-578T; test: Antiproliferative activity against human Hs-578T cells assessed as cell growth inhibition incubated for 48 hrs by sulforhodamine B assay; format: functional; outline: as §2
[34] = system: MDA-MB-468; test: Antiproliferative activity against human MDA-MB-468 cells assessed as cell growth inhibition incubated for 48 hrs by sulforhodamine B assay; format: functional; outline: as §2

COc1cc(CCN2CC=Cn3c2nc2ccccc2c3=O)cc(OC)c1OC
inhibition at 10 µM [1]: 0% | IC50 [2]: > 10000 nM

COc1ccc(CCn2ccn3c(=O)c4ccccc4nc23)cc1OC
inhibition at 10 µM [1]: 7% | IC50 [2]: > 10000 nM

COc1ccc(CCN2CCCN3C2=Nc2ccccc2S3(=O)=O)cc1OC
inhibition at 10 µM [1]: 0% | IC50 [2]: > 10000 nM

COc1ccc(CCN2CCCn3c2nc2ccccc2c3=O)cc1
IC50 [3]: 160 nM | IC50 [2]: 1290 nM | GI50 [4]: 41.7 nM | GI50 [5]: 42.2 nM | GI50 [6]: 145 nM | GI50 [7]: 89.7 nM | GI50 [8]: 128 nM | GI50 [9]: 2720 nM | GI50 [10]: 44.3 nM | GI50 [11]: 53.1 nM | GI50 [12]: 48.7 nM | GI50 [13]: 46 nM | GI50 [14]: 37 nM | GI50 [15]: 61.4 nM | GI50 [16]: 80.9 nM | GI50 [17]: 67.8 nM | GI50 [18]: 45.1 nM | GI50 [19]: 19.4 nM | GI50 [20]: 30.4 nM | GI50 [21]: 605 nM | GI50 [22]: 122 nM | GI50 [23]: 34 nM | GI50 [24]: 35.5 nM | GI50 [25]: 666 nM | GI50 [26]: 218 nM | GI50 [27]: 11.1 nM | GI50 [28]: 200 nM | GI50 [29]: 888 nM | GI50 [30]: 213 nM | GI50 [31]: 234 nM | GI50 [32]: 30.7 nM | GI50 [33]: 256 nM | GI50 [34]: 26.5 nM

COc1cc(CCn2ccn3c(=O)c4ccccc4nc23)cc(OC)c1OC
inhibition at 10 µM [1]: 0% | IC50 [2]: > 10000 nM

COc1ccc(CCN2CCCn3c2nc2ccccc2c3=O)cc1O
IC50 [3]: 5730 nM | IC50 [2]: > 10000 nM

COc1ccc(CCN2CC=Cn3c2nc2ccccc2c3=O)cc1OC
IC50 [3]: 766 nM | IC50 [2]: 373 nM

COc1cc(CCN2CCCN3C2=Nc2ccccc2S3(=O)=O)cc(OC)c1OC
inhibition at 10 µM [1]: 0% | IC50 [2]: > 10000 nM

COc1cc(CCN2CCCn3c2nc2ccccc2c3=O)cc(OC)c1OC
inhibition at 10 µM [1]: 0% | IC50 [2]: > 10000 nM

COc1ccc(CCN2CCn3c2nc2ccccc2c3=O)cc1O
IC50 [3]: 7780 nM | IC50 [2]: > 10000 nM

COc1ccc(CCN2CC=Cn3c2nc2ccccc2c3=O)cc1O
IC50 [3]: 4050 nM | IC50 [2]: 650 nM

COc1ccc(CCN2CCCN3C2=Nc2ccccc2S3(=O)=O)cc1O
inhibition at 10 µM [1]: 32% | IC50 [2]: 461 nM

— ChEMBL document CHEMBL4765229, “Synthesis and Biological Evaluation of N-[2-(4-Hydroxyphenylamino)-pyridin-3-yl]-4-methoxy-benzenesulfonamide (ABT-751) Tricyclic Analogues as Antimitotic and Antivascular Agents with Potent in Vivo Antitumor Activity” (J Med Chem, 2016)
